Data set [1] deals with BV-2. As to the kind of experiment: Antiinflammatory activity against mouse BV2 cells assessed as reduction in LPS-induced NO production at 10 uM incubated for 2 hrs followed by LPS stimulation and measured after 24 hrs by Griess reagent based assay relative to control. The class given is functional. As to conditions: BV-2, 26 h. In outline:
(§1)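 BV-2 cells were seeded at 2.0×10^5 cells/mL in DMEM high-glucose with 10% FBS and grown 24 h at 37 °C, 5% CO₂. They were pretreated with compound for 2 h, then exposed to LPS at 100 ng/mL for 24 h. Medium was mixed 1:1 with Griess buffer for 15 min at room temperature and read at 540 nm. Nitrite came from a sodium nitrite standard curve and was normalized to the LPS-group mean (100%).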
(In general: The Griess reaction detects nitrite, a stable product of nitric oxide.)

Data set [2] in a line: Cytotoxicity against mouse BV2 cells assessed as cell viability at 10 uM measured after 24 hrs by MTT assay. Type of data set: cell-based, BV-2. As to conditions: read-out: Activity. In a few lines:
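BV-2 cells were seeded at 1.25×10^4 cells/mL and grown 24 h at 37 °C, 5% CO₂. They were then exposed to compound for 24 h, with 0.5 mg/mL MTT added for the final 3 h. Absorbance was read at 490 nm, and viability was normalized to the untreated control mean (100%).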
Background: Tetrazolium dyes change colour on reduction, which living cells bring about.

Data set [3] has as its system BV-2. The data set is described as follows: Antiinflammatory activity against mouse BV2 cells assessed as reduction in LPS-induced IL-6 mRNA expression incubated for 2 hrs followed by LPS stimulation and measured after 6 hrs by qRT-PCR analysis. Type of data set: functional, cell-based. As to conditions: time 8.0 hrs. In outline: (§2)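 BV-2 microglia were seeded at 1 × 10⁵ cells/mL, pretreated with compound for 2 h, then given LPS at 100 ng/mL for 6 h. Total RNA was extracted with Trizol and reverse-transcribed to cDNA, and IL-1β or IL-6 transcripts were quantified.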
Background: In qPCR the cycle at which signal appears reflects the starting amount.

Data set [4] concerns BV-2. The data set is described as follows: Antiinflammatory activity against mouse BV2 cells assessed as reduction in LPS-induced IL-1beta mRNA expression incubated for 2 hrs followed by LPS stimulation and measured after 6 hrs by qRT-PCR analysis. The class given is functional, cell-based. The note with it: time 8.0 hrs. In outline:
as §2

For data set [5], the system named is BV-2. As to the kind of experiment: Antiinflammatory activity against mouse BV2 cells assessed as reduction in LPS-induced NO production at 20 uM incubated for 2 hrs followed by LPS stimulation and measured after 24 hrs by Griess reagent based assay relative to control. Type of data set: functional. The note with it: BV-2, 26 h. In outline: as §1

For the compound `C/C1=C\CC[C@](C)(O)/C=C/[C@H](C(C)C)CC/C(C)=C/CC1`, the NO production (% of LPS) at 10 µM in data set [1] is 76.5%. Moreover, the viability at 24 h, 10 µM in data set [2] was 106%.
For the compound `C/C1=C\CC[C@](C)(O)[C@H]2C=C(C(C)C)[C@H](C/C(C)=C/CC1)O2`, the NO production (% of LPS) at 10 µM in data set [1] was 82%. Also, the viability at 24 h, 10 µM in data set [2] was determined as 99.2%.
For the compound `C/C1=C\CC/C(C)=C/C=C(/C(C)C)[C@@H](O)C[C@](C)(O)/C=C/C1`, the NO production (% of LPS) at 10 µM in data set [1] was 79.5%. The viability at 24 h, 10 µM in data set [2] turned out to be 95.2%.
With `C=C1CC/C=C(\C)C[C@H](OC(C)=O)/C(C(C)C)=C\C=C(/C)CC[C@H]1O`, the NO production (% of LPS) at 10 µM in data set [1] was 74.5%. Further, the viability at 24 h, 10 µM in data set [2] worked out at 108%.
With `C/C1=C\C=C(\C(C)C)[C@@H](O)[C@H](O)/C(C)=C/CC/C(C)=C/CC1`, in data set [1], the NO production (% of LPS) at 10 µM amounted to 68.7%. Further, the viability at 24 h, 10 µM in data set [2] amounted to 101%. The inhibition entry in data set [3] and in data set [4] was “Dose-Dependent Effect” each time.
Consider `CC(=O)O[C@H]1C/C(C)=C/CCC(C)(O)/C=C/C/C(C)=C/C=C\1C(C)C` (stereo partly specified), for which the NO production (% of LPS) at 10 µM in data set [1] was 74.4%. The viability at 24 h, 10 µM in data set [2] is 97.2%.
Take `C/C1=C\C=C(\C(C)C)CC/C(C)=C/CC/C(C)=C/CC1`: in data set [1], the NO production (% of LPS) at 10 µM was 85.5%. In addition, the viability at 24 h, 10 µM in data set [2] came to 100%.
On to `C/C1=C\C=C(\C(C)C)[C@@H](O)C[C@]2(C)O[C@H]2CC/C(C)=C/CC1`, for which the NO production (% of LPS) at 10 µM in data set [1] was found to be 77.9%. In addition, the viability at 24 h, 10 µM in data set [2] is 101%.
As for `C=C1C[C@H](O)/C(C(C)C)=C\C=C(/C)CC/C=C(\C)CC[C@H]1O`, the NO production (% of LPS) at 10 µM in data set [1] was 75.9%. Besides, the viability at 24 h, 10 µM in data set [2] came out at 96%.
For the compound `C/C1=C\C=C(\C(C)C)[C@@H](O)C/C(C)=C/CC/C(C)=C/CC1`, the NO production (% of LPS) at 10 µM in data set [1] was determined as 67.8%. In addition, in data set [2], the viability at 24 h, 10 µM came to 106%. Further, the inhibition entry in data set [3] and in data set [4] was “Dose-Dependent Effect” each time.
With `C/C1=C\CC/C(C)=C/C=C(/C(C)C)[C@@H](O)C[C@@](C)(OO)/C=C/C1`, in data set [1], the NO production (% of LPS) at 10 µM stood at 85.3%. For the same compound, the viability at 24 h, 10 µM in data set [2] is 104%.
With `C=C1CC/C=C(\C)C[C@H](O)/C(C(C)C)=C\C=C(/C)CC[C@H]1O`, the NO production (% of LPS) at 10 µM in data set [1] was found to be 84.6%. Further, in data set [2], the viability at 24 h, 10 µM came to 102%.
As to `C/C1=C\C=C(\C(C)C)CC/C(C)=C/CCC(C)(O)/C=C/C1` (stereo unspecified), in data set [1], the NO production (% of LPS) at 10 µM came to 80.2%. Moreover, the viability at 24 h, 10 µM in data set [2] was 101%.
With `CC(=O)OC/C1=C\CC/C(C)=C/CC/C(C)=C/C=C(/C(C)C)[C@@H](O)C1`, in data set [1], the NO production (% of LPS) at 10 µM came to 71.3%. Also, the viability at 24 h, 10 µM in data set [2] turned out to be 111%.
Regarding `C/C1=C\[C@H]2O[C@](C)(CC[C@H]2C(C)C)[C@@H](O)CC/C(C)=C/CC1`, the NO production (% of LPS) at 10 µM in data set [1] is 87.2%. Moreover, the viability at 24 h, 10 µM in data set [2] was found to be 99.9%.
Consider `C/C1=C/C=C(/C(C)C)[C@@H](O)C/C(C)=C/CC/C(C)=C/CC1`, for which the NO production (% of LPS) at 10 µM in data set [1] was determined as 88.8%. The viability at 24 h, 10 µM in data set [2] is 103%.
For `C=C1C[C@H](O)/C(C(C)C)=C\C=C(/C)CC/C=C(\C)CC[C@@H]1OO`, the NO production (% of LPS) at 10 µM in data set [1] amounted to 74.2%. Further, the viability at 24 h, 10 µM in data set [2] is 103%.
As for `Oc1ccc(/C=C/c2cc(O)cc(O)c2)cc1` [RESVERATROL], the NO production (% of LPS) at 20 µM in data set [5] was found to be 74.3%.
`CC(=O)OC/C1=C\CC/C(C)=C/CC[C@](C)(O)[C@H]2C=C(C(C)C)[C@H](C1)O2`: in data set [1], the NO production (% of LPS) at 10 µM worked out at 92.7%. In addition, the viability at 24 h, 10 µM in data set [2] worked out at 102%.

The values above are taken from ChEMBL document CHEMBL4819082, “Ximaoglaucumins A - F, new cembranoids with anti-inflammatory activities from the South China Sea soft coral Sarcophyton glaucum” (Bioorg Med Chem, 2021).
